Results pooled from the literature.
Compare with care: the assays were run in different laboratories.
CDK9: Cyclin-dependent kinase 9 (CDK9, Homo sapiens, UniProt P50750)

| Compound | target | assay | test system | setting | measurement | value |
| --- | --- | --- | --- | --- | --- | --- |
| N#Cc1ccc(NC(=O)Nc2ccccc2)cc1 | CDK9 | cell-free assay, competition with immobilised ligand | – | 25 µM | remaining binding | 100% |
| Cc1cc(S(=O)(=O)N[C@H]2CC[C@H](CN3CCN(c4ccc(C5CCC(=O)NC5=O)cc4F)CC3)CC2)ccc1Nc1ncc(C(F)(F)F)c(N2CCC[C@](C)(O)C2)n1 (stereo partly drawn) | CDK9 | binding, competition with immobilised ligand | – | 1 µM | remaining binding | 78% |
| C=CC(=O)N1CCC([C@@H]2CCNc3c(C(N)=O)c(-c4ccc(Oc5ccccc5)cc4)nn32)CC1 | CDK9 | enzyme activity, inhibitor | – | 1 µM | inhibition | 0% |
| CC(C)(C)c1cnc(CSc2cnc(NC(=O)C3CCN(C(=O)CCOCCCN4Cc5cc6c(cc5C4)C(=O)N(C4CCC(=O)NC4=O)C6=O)CC3)s2)o1 (stereo not drawn) | CDK9 | protein level, degrader, western blot | TC-71 | 25 nM | inhibition | 85.1% |
| C[C@]1(O)CCCN(c2nc(Nc3ccc(S(=O)(=O)N[C@H]4CC[C@H](CN5CCN(c6ccc(C7CCC(=O)NC7=O)cc6F)CC5)CC4)cc3Cl)ncc2C(F)(F)F)C1 (stereo partly drawn) | CDK9 | binding, competition with immobilised ligand | – | 1 µM | remaining binding | 100% |
| COc1ccc2[nH]c3c4[nH]c5ccc(OC)cc5c4c4c(c3c2c1)C(=O)NC4=O | CDK9 | binding | – | 1 µM | remaining binding | 58% |
| CC(C)(C)c1cnc(CSc2cnc(NC(=O)C3CCN(C(=O)CCOCCN4Cc5cc6c(cc5C4)C(=O)N(C4CCC(=O)NC4=O)C6=O)CC3)s2)o1 (stereo not drawn) | CDK9 | protein level, degrader, western blot | TC-71 | 25 nM | inhibition | 87.5% |
| CCCCC(=O)Nc1ccc(-c2ccc3ncn(CCC)c(=O)c3c2)cn1 | CDK9 | binding, competition with immobilised ligand | – | 0.5 µM | remaining binding | 92% |
| Cc1ccc(NC(=O)c2ccnc(C(F)(F)F)c2)cc1-c1cc(OCCO)nc(N2CCOCC2)c1 | CDK9 | binding | – | 1 µM | remaining binding | 100% |
| CC(C)S(=O)(=O)c1ccc2nccc(Nc3ccc4sc(C5CCCC5)nc4c3)c2c1 | Cyclin-dependent kinase 9, with cyclin T1 (CDK9, Homo sapiens, UniProt P50750) | enzyme activity, inhibitor | – | 1 µM | activity vs control | 98% |
| CC(C)(C)c1cnc(CSc2cnc(NC(=O)C3CCN(CC(=O)NCCOCCOCCOCCNc4cccc5c4C(=O)N(C4CCC(=O)NC4=O)C5=O)CC3)s2)o1 (stereo not drawn) | CDK9 | protein level, degrader, western blot | TC-71 | 25 nM | inhibition | 36.8% |
| C=CC(=O)N1CCC[C@@H](n2nc(-c3ccc(Oc4ccccc4)cc3)c3c(N)ncnc32)C1 | CDK9 | enzyme activity, inhibitor | – | 1 µM | inhibition | 2% |
